Converted amounts (≈) assume the structure as drawn.
Tests used:
Trichomonas vaginalis [1] = test: Antitrichomonas activity against metronidazole-susceptible Trichomonas vaginalis assessed as decrease in cell viability after 48 hrs by trypan blue exclusion method; type: functional
Cryptococcus neoformans = test: Antifungal activity against Cryptococcus neoformans after 48 hrs by broth microdilution method; type: functional
Procedure, shortened: (§1)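 Broth microdilution per NCCLS guidelines in MOPS-buffered RPMI 1640; starting inoculum 1-5 x 10^3 CFU/mL; plates incubated at 35 °C; MIC recorded after 48 h; fluconazole as reference; experiments repeated three times.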

Candida albicans [2] = test: Antifungal activity against Candida albicans ATCC 10231 after 48 hrs by broth microdilution method; type: functional; details: ATCC 10231, 48 h; procedure, shortened: as §1
Candida albicans [3] = test: Antifungal activity against Candida albicans ATCC 14053 after 48 hrs by broth microdilution method; type: functional; details: ATCC 14053, 48 h; procedure, shortened: as §1
[4] = Selectivity index, ratio of IC50 for human HeLa cells to MIC for metronidazole-resistant Trichomonas vaginalis CDC085 ATCC 50143; type: toxicity; details: read-out: Selectivity Index
[5] = Selectivity index, ratio of IC50 for human HeLa cells to MIC for metronidazole-susceptible Trichomonas vaginalis; type: toxicity; details: read-out: Selectivity Index
HeLa = test: Cytotoxicity against human HeLa cells after 24 hrs by MTT assay; type: cell-based
Candida albicans [6] = test: Antifungal activity against Candida albicans patient isolate after 48 hrs by broth microdilution method; type: functional; procedure, shortened: as §1
Candida albicans [7] = test: Antifungal activity against Candida albicans MTCC 183 after 48 hrs by broth microdilution method; type: functional; details: MTCC 183, 48 h; procedure, shortened: as §1
Trichomonas vaginalis [8] = test: Potency index, ratio of metronidazole MIC to test compound MIC for metronidazole-resistant Trichomonas vaginalis CDC085 ATCC 50143; type: functional
Candida parapsilosis = test: Antifungal activity against Candida parapsilosis ATCC 22019 after 48 hrs by broth microdilution method; type: functional; details: Lodderomyces parapsilosis, ATCC 22019, 48 h; procedure, shortened: as §1
Candida albicans [9] = test: Antifungal activity against Candida albicans ATCC 66027 after 48 hrs by broth microdilution method; type: functional; details: ATCC 66027, 48 h; procedure, shortened: as §1
Nakaseomyces glabratus = test: Antifungal activity against Candida glabrata ATCC 2001 after 48 hrs by broth microdilution method; type: functional; details: ATCC 2001, 48 h; procedure, shortened: as §1
Trichomonas vaginalis [10] = test: Antitrichomonas activity against metronidazole-resistant Trichomonas vaginalis CDC085 ATCC 50143 assessed as decrease in cell viability after 48 hrs by trypan blue exclusion method; type: functional; details: CDC085 ATCC 50143, 48 h
Sporothrix schenckii = test: Antifungal activity against Sporothrix schenckii after 48 hrs by broth microdilution method; type: functional; procedure, shortened: as §1
[11] = tested on: Trichophyton mentagrophytes; test: Antifungal activity against Trichophyton mentagrophytes after 48 hrs by broth microdilution method; type: functional; procedure, shortened: as §1

Compound | MIC (Trichomonas vaginalis [1]) | MIC (Cryptococcus neoformans) | MIC (Candida albicans [2]) | MIC (Candida albicans [3]) | selectivity ratio [4] | selectivity ratio [5] | IC50 (HeLa) | MIC (Candida albicans [6]) | MIC (Candida albicans [7]) | Ratio (Trichomonas vaginalis [8]) | MIC (Candida parapsilosis) | MIC (Candida albicans [9]) | MIC (Nakaseomyces glabratus) | MIC (Trichomonas vaginalis [10]) | MIC (Sporothrix schenckii) | MIC [11]
CN(C)C(=S)SC(=S)N1CCCC1 | 26.7 µM (≈ 6.26 µg/mL) | 214 µM (≈ 50.1 µg/mL) | 53.4 µM (≈ 12.5 µg/mL) | 26.7 µM (≈ 6.26 µg/mL) | 29 | 115 | 3.09 mM | 107 µM (≈ 25 µg/mL) | 53.4 µM (≈ 12.5 µg/mL) | 1.5 - 3.8 | 107 µM (≈ 25 µg/mL) | 53.4 µM (≈ 12.5 µg/mL) | 53.4 µM (≈ 12.5 µg/mL) | 107 µM (≈ 25 µg/mL) | 53.4 µM (≈ 12.5 µg/mL) | 53.4 µM (≈ 12.5 µg/mL)
CCSC(=S)N1CCN(C(=S)SC(=S)N(C)C)CC1 | 141 µM (≈ 49.9 µg/mL) | 141 µM (≈ 49.9 µg/mL) | 141 µM (≈ 49.9 µg/mL) | 141 µM (≈ 49.9 µg/mL) | 15 | 31 | 4.48 mM | 17.6 µM (≈ 6.23 µg/mL) | 70.5 µM (≈ 24.9 µg/mL) | 1.3 - 11.2 | 8.81 µM (≈ 3.12 µg/mL) | 70.5 µM (≈ 24.9 µg/mL) | > 141 µM | 282 µM (≈ 99.9 µg/mL) | 35.2 µM (≈ 12.5 µg/mL) | 35.2 µM (≈ 12.5 µg/mL)
OC(Cn1cncn1)(Cn1cncn1)c1ccc(F)cc1F [FLUCONAZOLE] | – | 6.53 µM (≈ 2 µg/mL) | 3.26 µM (≈ 0.998 µg/mL) | 0.39 µM (≈ 0.119 µg/mL) | – | – | – | 3.26 µM (≈ 0.998 µg/mL) | – | – | 6.53 µM (≈ 2 µg/mL) | 1.63 µM (≈ 0.499 µg/mL) | 13.1 µM (≈ 4 µg/mL) | – | 6.53 µM (≈ 2 µg/mL) | > 105 µM
CCCCNC(=S)N1CCN(C(=S)SC(=S)N(C)C)CC1 | 68.5 µM (≈ 25 µg/mL) | > 137 µM | > 137 µM | > 137 µM | 20 | 41 | 2.84 mM | 137 µM (≈ 49.9 µg/mL) | > 137 µM | 1.3 - 11.2 | 137 µM (≈ 49.9 µg/mL) | > 137 µM | > 137 µM | 137 µM (≈ 49.9 µg/mL) | 137 µM (≈ 49.9 µg/mL) | 137 µM (≈ 49.9 µg/mL)
COc1ccccc1N1CCN(C(=S)SC(=S)N(C)C)CC1 | 281 µM (≈ 99.9 µg/mL) | > 140 µM | > 140 µM | > 140 µM | 6 | 15 | 4.33 mM | > 140 µM | 140 µM (≈ 49.9 µg/mL) | 1.3 - 9.5 | 70.2 µM (≈ 25 µg/mL) | 70.2 µM (≈ 25 µg/mL) | > 140 µM | 702 µM (≈ 250 µg/mL) | 140 µM (≈ 49.9 µg/mL) | 140 µM (≈ 49.9 µg/mL)
CN(C)C(=S)SC(=S)N1CCN(c2ccccc2)CC1 | 38.3 µM (≈ 12.5 µg/mL) | 76.7 µM (≈ 25 µg/mL) | > 153 µM | > 153 µM | 21 | 42 | 1.61 mM | 38.3 µM (≈ 12.5 µg/mL) | > 153 µM | 1.3 - 9.5 | 76.7 µM (≈ 25 µg/mL) | > 153 µM | > 153 µM | 76.7 µM (≈ 25 µg/mL) | 76.7 µM (≈ 25 µg/mL) | 76.7 µM (≈ 25 µg/mL)
CSC(=S)N1CCN(C(=S)SC(=S)N(C)C)CC1 | 294 µM (≈ 99.9 µg/mL) | > 147 µM | > 147 µM | > 147 µM | > 7 | > 17 | > 5 mM | > 147 µM | > 147 µM | – | 36.8 µM (≈ 12.5 µg/mL) | > 147 µM | > 147 µM | 735 µM (≈ 250 µg/mL) | 147 µM (≈ 49.9 µg/mL) | 147 µM (≈ 49.9 µg/mL)
CCCCN1CCN(C(=S)SC(=S)N(C)C)CC1 | 20.4 µM (≈ 6.24 µg/mL) | 163 µM (≈ 49.9 µg/mL) | 163 µM (≈ 49.9 µg/mL) | 163 µM (≈ 49.9 µg/mL) | 50 | 200 | 4.1 mM | 163 µM (≈ 49.9 µg/mL) | 81.7 µM (≈ 25 µg/mL) | 1.3 - 9.5 | 163 µM (≈ 49.9 µg/mL) | 81.7 µM (≈ 25 µg/mL) | 163 µM (≈ 49.9 µg/mL) | 81.7 µM (≈ 25 µg/mL) | 163 µM (≈ 49.9 µg/mL) | 163 µM (≈ 49.9 µg/mL)
CN(C)C(=S)SC(=S)N(C)C [BIS(DIMETHYLAMINETHIOCARBONYL)MONOSULFIDE] | 60.1 µM (≈ 12.5 µg/mL) | 240 µM (≈ 50.1 µg/mL) | 120 µM (≈ 25 µg/mL) | 120 µM (≈ 25 µg/mL) | > 20 | > 83 | > 5 mM | 120 µM (≈ 25 µg/mL) | 120 µM (≈ 25 µg/mL) | 1.3 - 11.2 | 120 µM (≈ 25 µg/mL) | 60.1 µM (≈ 12.5 µg/mL) | 60.1 µM (≈ 12.5 µg/mL) | 240 µM (≈ 50.1 µg/mL) | 60.1 µM (≈ 12.5 µg/mL) | 60.1 µM (≈ 12.5 µg/mL)
CCN(C)C(=S)SC(=S)N(C)C | 113 µM (≈ 25 µg/mL) | 225 µM (≈ 50.1 µg/mL) | 113 µM (≈ 25 µg/mL) | 113 µM (≈ 25 µg/mL) | 9 | 18 | 2.07 mM | 113 µM (≈ 25 µg/mL) | 56.3 µM (≈ 12.5 µg/mL) | 1.5 - 3.8 | 113 µM (≈ 25 µg/mL) | 28.1 µM (≈ 6.26 µg/mL) | 113 µM (≈ 25 µg/mL) | 225 µM (≈ 50.1 µg/mL) | 56.3 µM (≈ 12.5 µg/mL) | 56.3 µM (≈ 12.5 µg/mL)

Source: ChEMBL document CHEMBL4138228, “Substituted carbamothioic amine-1-carbothioic thioanhydrides as novel trichomonicidal fungicides: Design, synthesis, and biology” (Eur J Med Chem, 2018)
